Measured values: article PMC9276175 (Medicine, 2022)

Legend:
HDAC6 = target: T1, HDAC6 (Homo sapiens, UniProt Q9UBN7); assay: Enzymatic HDAC fluorogenic assay, HDAC6; type: biochemical
T1 sequence (Q9UBN7 1-1215): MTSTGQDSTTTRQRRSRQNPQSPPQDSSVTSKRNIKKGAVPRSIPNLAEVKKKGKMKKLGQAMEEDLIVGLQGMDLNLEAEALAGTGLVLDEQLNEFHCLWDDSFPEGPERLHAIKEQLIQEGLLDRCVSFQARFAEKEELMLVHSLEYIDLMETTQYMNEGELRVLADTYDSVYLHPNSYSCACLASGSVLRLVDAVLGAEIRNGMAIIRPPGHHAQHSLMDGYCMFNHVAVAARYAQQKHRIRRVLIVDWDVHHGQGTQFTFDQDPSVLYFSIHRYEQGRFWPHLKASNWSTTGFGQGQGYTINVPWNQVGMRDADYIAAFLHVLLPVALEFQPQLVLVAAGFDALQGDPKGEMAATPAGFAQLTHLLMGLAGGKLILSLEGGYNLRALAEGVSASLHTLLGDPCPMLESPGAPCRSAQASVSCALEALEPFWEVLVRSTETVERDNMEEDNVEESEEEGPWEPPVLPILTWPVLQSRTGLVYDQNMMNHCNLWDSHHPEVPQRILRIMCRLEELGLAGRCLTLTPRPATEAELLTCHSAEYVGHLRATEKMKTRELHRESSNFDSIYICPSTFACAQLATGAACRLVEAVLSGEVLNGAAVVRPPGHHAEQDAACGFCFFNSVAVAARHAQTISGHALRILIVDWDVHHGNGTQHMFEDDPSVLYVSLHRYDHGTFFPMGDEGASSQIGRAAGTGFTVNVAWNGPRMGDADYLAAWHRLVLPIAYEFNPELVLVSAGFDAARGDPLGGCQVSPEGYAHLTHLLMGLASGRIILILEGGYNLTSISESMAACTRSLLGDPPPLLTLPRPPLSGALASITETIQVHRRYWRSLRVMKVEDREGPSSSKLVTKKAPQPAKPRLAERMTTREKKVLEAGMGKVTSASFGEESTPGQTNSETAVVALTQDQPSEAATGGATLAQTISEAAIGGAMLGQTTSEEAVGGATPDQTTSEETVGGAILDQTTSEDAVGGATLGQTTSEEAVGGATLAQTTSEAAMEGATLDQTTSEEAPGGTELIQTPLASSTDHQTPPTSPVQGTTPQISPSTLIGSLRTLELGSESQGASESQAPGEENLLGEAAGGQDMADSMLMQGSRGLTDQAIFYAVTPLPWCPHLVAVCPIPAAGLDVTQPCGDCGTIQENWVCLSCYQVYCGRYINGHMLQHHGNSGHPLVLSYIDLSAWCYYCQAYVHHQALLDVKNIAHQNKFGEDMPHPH

HDAC3 = HDAC3 (Homo sapiens, UniProt O15379); assay: Enzymatic HDAC fluorogenic assay, HDAC3; type: biochemical
HDAC1 = HDAC1 (Homo sapiens, UniProt Q13547); assay: Enzymatic HDAC fluorogenic assay, HDAC1; type: biochemical
MDA-MB-231 cells [1] = assay: Assessment of cell morphology; type: cell-based, human; details: 24 hours, dose-dependent, most significant at 300 to 500 μM
MDA-MB-231 cells [2] = assay: Cell proliferation assay; type: cell-based, human; details: for impaired MDA-MB-231 cell growth: 3 days; for anti-proliferative activity (in words): 1, 2 and 3 days
HDAC2 = HDAC2 (Homo sapiens, UniProt Q92769); assay: Enzymatic HDAC fluorogenic assay, HDAC2; type: biochemical
HDAC11 = target: T2, HDAC11 (Homo sapiens, UniProt Q96DB2); assay: Enzymatic HDAC fluorogenic assay, HDAC11; type: biochemical
T2 sequence (Q96DB2 1-347): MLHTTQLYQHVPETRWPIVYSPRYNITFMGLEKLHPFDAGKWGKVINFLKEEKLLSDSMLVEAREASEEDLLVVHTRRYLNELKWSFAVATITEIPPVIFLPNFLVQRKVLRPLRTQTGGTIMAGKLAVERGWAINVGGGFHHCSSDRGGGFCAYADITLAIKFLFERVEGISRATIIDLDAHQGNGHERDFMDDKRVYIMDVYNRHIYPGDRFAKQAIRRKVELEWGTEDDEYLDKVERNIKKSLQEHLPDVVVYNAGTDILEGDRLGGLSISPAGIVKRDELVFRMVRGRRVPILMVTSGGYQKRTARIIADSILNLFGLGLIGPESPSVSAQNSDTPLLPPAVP

MDA-MB-231 cells [3] = assay: Western blot of acetylation status and HDAC expression; type: cell-based, human; details: 24 hours
Method in brief: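 MDA-MB-231 cells were treated 24 hours with test compound at 50–500 μM, with DMSO as negative control. Cells were lysed on ice in RIPA buffer (pH 7.6) with protease and phosphatase inhibitors. Protein (30 µg/lane) was run on SDS-PAGE and blotted to PVDF, then blocked in 5% skim milk/TBST. Antibodies against Ac-α-tubulin (Lys40), α-tubulin, Ac-histone H3 (Lys9), H3, HDAC1, HDAC6 and GAPDH were applied overnight, followed by HRP secondary and ECL detection.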

HDAC4 = HDAC4 (Homo sapiens, UniProt P56524); assay: Enzymatic HDAC fluorogenic assay, HDAC4; type: biochemical
Sequence of HDAC4 (P56524 627-1084 limits assumed): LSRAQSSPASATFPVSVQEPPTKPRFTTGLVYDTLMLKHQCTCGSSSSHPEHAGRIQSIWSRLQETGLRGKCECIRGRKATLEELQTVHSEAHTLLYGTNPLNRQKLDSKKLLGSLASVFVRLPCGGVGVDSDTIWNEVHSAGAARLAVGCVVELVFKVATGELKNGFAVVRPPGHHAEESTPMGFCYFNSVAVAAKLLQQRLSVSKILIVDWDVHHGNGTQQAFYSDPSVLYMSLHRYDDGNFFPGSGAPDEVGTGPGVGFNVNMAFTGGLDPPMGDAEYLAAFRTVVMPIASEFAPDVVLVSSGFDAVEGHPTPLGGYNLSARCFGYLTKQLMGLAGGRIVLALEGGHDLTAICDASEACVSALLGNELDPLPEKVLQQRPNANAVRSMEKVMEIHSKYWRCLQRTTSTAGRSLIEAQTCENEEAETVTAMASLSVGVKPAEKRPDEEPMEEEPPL

Sequence of HDAC2 (Q92769 whole entry): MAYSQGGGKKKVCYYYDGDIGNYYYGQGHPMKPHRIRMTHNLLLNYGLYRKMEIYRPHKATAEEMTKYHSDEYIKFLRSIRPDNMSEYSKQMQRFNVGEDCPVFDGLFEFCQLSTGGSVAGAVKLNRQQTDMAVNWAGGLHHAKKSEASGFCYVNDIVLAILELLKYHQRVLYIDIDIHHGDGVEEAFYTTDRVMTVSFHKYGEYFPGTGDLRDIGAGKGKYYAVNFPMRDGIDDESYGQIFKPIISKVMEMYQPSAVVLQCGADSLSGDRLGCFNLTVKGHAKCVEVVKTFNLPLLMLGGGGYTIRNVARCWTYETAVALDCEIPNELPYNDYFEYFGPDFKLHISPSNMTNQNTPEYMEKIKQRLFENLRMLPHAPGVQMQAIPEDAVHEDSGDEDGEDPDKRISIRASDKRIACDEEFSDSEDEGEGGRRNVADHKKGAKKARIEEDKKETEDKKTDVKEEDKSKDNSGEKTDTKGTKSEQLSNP
Sequence of HDAC1 (Q13547 whole entry): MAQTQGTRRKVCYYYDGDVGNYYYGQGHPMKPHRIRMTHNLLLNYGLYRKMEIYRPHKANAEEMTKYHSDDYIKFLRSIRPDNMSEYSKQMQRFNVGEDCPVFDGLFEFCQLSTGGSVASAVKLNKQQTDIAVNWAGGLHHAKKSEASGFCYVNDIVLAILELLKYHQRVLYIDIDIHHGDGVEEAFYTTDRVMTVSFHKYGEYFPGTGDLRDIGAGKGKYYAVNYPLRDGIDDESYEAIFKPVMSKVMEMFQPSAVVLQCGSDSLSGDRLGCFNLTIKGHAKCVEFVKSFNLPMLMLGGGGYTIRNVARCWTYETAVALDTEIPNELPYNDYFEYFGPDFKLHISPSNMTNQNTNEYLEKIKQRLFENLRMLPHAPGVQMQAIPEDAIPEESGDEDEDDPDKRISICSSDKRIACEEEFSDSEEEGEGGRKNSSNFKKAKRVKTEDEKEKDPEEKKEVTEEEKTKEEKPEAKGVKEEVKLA
Sequence of HDAC3 (O15379 whole entry): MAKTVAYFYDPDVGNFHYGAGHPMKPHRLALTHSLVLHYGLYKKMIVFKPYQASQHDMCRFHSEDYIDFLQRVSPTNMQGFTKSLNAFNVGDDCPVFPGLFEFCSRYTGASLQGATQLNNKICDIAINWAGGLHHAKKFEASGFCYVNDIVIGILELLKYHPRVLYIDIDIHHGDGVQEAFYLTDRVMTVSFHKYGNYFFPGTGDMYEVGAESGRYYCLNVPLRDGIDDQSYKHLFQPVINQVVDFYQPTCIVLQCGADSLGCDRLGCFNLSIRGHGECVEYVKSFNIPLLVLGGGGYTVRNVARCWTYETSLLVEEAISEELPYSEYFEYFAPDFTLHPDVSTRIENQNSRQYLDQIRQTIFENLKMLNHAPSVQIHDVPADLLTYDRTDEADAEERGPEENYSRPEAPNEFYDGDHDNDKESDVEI
Sequence of HDAC3 (Q9Y618 395-489 partner limits assumed): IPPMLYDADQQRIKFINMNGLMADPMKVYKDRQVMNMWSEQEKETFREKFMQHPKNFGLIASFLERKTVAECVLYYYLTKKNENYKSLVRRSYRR

| IC50 (HDAC6) | inhibition of class IIb HDAC (in words) (HDAC6) | IC50 (HDAC3) | IC50 (HDAC1) | IC50 (HDAC2) | IC50 (HDAC11) | inhibition of class IV HDAC (in words) (HDAC11) | IC50 (HDAC4) | inhibition of class IIa HDAC (in words) (HDAC4) | inhibition of class IV HDAC11 (in words) (HDAC11; up to 100 μM concentration) | Structure (SMILES) | morphological changes in cells (MDA-MB-231 cells [1]) | impaired MDA-MB-231 cell growth (MDA-MB-231 cells [2]; 500 μM) | impaired MDA-MB-231 cell growth (MDA-MB-231 cells [2]; 1000 μM) | anti-proliferative activity (in words) (MDA-MB-231 cells [2]; concentrations from 300 to 1000 μM) | anti-proliferative activity (in words) (MDA-MB-231 cells [2]; up to 100 μM concentration) | expression level of HDAC6 (MDA-MB-231 cells [3]; 500 μM) | expression level of HDAC6 (MDA-MB-231 cells [3]; 50 to 500 μM) | acetylation of α-tubulin (MDA-MB-231 cells [3]; concentrations ranging from 300 to 500 μM) | acetylation of Histone H3 (MDA-MB-231 cells [3]; up to 300 μM concentration) |
| --- | --- | --- | --- | --- | --- | --- | --- | --- | --- | --- | --- | --- | --- | --- | --- | --- | --- | --- | --- |
| > 100 µM | failed to inhibit | 7.9 ± 2.57 µM | 22.2 ± 2.69 µM | 27.3 ± 3.71 µM | > 100 µM | failed to inhibit | > 100 µM | failed to inhibit | – | O=C(CCCCCNC(=O)c1ccccc1O)Nc1ccccc1 [Compound 5, 2-Hydroxy-N-(6-oxo-6-(phenylamino)hexyl)benzamide] | more elongated and spindle-shaped | 64% | 81% | mediocre dose- and time-dependent anti-proliferative activity | no anti-proliferative activity | significantly depleted the expression level of HDAC6 | decreased the expression level of HDAC6 in a dose-dependent manner | promoted the acetylation of α-tubulin | dose-dependently increased the acetylation of Histone H3 |
| – | – | – | – | – | – | – | – | – | no inhibition | O=C(CCCCCCC(=O)Nc1ccccc1)NO [SAHA, Vorinostat, reference compound] | – | – | – | – | – | – | – | – | – |
